Hits are enriched below; roughly 5.2% of the tested compounds scored in any of these assays.
PfM18AAP inh = PfM18AAP enzyme inhibition; recombinant PfM18AAP, H-Glu-NHMec fluorogenic cleavage; inhibition, % at 7.35 µM; hit rate 1.2% among 290,000; AID 1822;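 active means inhibition above the campaign mean inhibition over all tested compounds plus 3 SD, cut at about 28% in these data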
ZTA DNA inh = counter-screen for EBNA-1 inhibitors: inhibitors of Epstein-Barr virus ZTA. ZTA-DNA binding, fluorescence polarization. P03206. inhibition, % at 11 µM. hit rate 0.15% among 320,000; in the data active means inhibition above about 33%
Target sequence (P03206 whole entry, looked up): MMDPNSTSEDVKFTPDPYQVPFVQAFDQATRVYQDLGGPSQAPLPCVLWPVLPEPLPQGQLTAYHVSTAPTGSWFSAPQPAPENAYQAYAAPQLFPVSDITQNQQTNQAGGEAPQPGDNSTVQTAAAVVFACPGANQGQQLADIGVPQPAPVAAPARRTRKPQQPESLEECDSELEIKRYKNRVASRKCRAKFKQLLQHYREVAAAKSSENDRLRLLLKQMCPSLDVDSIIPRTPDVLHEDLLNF
HCV core dimer = blocks dimerization of HCV core protein; TR-FRET GST/Flag-core106 dimerization, 1536-well; inhibition, % at 5 µM; hit rate 0.33% among 300,000;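 active means inhibition above the mean of all tested compounds plus 3 SD, set per screening campaign, cut at about 45% in these data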
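Assay system: GST-tagged and Flag-tagged HCV core protein residues 1-106 / Times: compound-protein-antibody incubation 4 h at 22.5 °C / Signal: time-resolved FRET, ex 340 nm, em 617 and 671 nm / Evaluation: % inhibition based on acceptor/donor emission ratio / Benchmarks: wells lacking GST-core106 and wells with excess unlabelled core106 / Repeats: singlicate, one well per compound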
EBNA-1 inh = blocks EBNA-1 binding to DNA; EBNA-1 DNA binding, fluorescence polarization; inhibition, % at 14.8 µM; hit rate 0.34% among 300,000; in the data active means inhibition above about 28%
ALR inh = human ALR oxidase inhibition via reduced H2O2 | P55789 | purified ALR, DTT oxidation, H2O2 HRP-luminol luminescence | inhibition, % (test concentration not listed) | hit rate 3.8% among 290,000 | AID 485317;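 active means mean replicate inhibition above about 79%, with every replicate also reaching it, limit read from the data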
Target sequence (P55789 whole entry, looked up): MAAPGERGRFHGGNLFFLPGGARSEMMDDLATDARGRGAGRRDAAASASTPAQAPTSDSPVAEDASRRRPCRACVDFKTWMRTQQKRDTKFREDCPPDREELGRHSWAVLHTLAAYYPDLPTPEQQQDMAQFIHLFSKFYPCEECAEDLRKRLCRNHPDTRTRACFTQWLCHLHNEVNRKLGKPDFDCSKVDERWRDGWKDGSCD
NS3 helicase inh = inhibitors of Hepatitis C virus NS3 helicase. NS3 helicase DNA unwinding, Cy5 molecular beacon fluorescence. inhibition, % at 10.9 µM. hit rate 0.56% among 290,000. AID 1800;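 active means inhibition above the mean of all tested compounds plus 3 SD, set per campaign, cut at about 35% in these data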
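Assay system: hepatitis C virus NS3 helicase domain fragment enzyme. Also added: annealed dual-labelled DNA beacon duplex, ATP-started. Timing: 1 h reaction at 25 °C, ATP-initiated. Technique: Cy5 fluorescence at 0 and 60 min, beacon hairpin quenching. Evaluation: % inhibition of unwinding. Replication: one well per compound.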
Zta DNA confirm = EBV ZTA DNA binding inhibition, confirmation. shares compounds with ZTA DNA inh. Zta-ZRE DNA binding, fluorescence polarization. inhibition, % at 11.1 µM. hit rate 30% among 320. AID 2361;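 active means mean inhibition across triplicate runs above the hit threshold derived for the original primary screen, cut at about 33% in these data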
EBNA-1 counter = blocks EBNA-1 DNA binding in ZTA counter-screen. shares compounds with ZTA DNA inh. fluorescence polarization. inhibition, % at 14.8 µM. 320 tested, under 10 active. AID 2362; call rule not given here
A number is an active result; - = inactive; ? = inconclusive; . = no result shown; + = active, no number.

SMILES	PfM18AAP inh	ZTA DNA inh	HCV core dimer	EBNA-1 inh	ALR inh	NS3 helicase inh	Zta DNA confirm	EBNA-1 counter
Cc1ccc2sc(NC(=O)CSc3nc(C)cc(C)c3C#N)nc2c1	-	38	-	-	-	-	-	-
COc1ccc(C(=O)N2CCCC(C(=O)O)C2)c2ccccc12 (centres undefined)	-	-	-	-	-	-	.	.
COc1cc(N=C2C(=O)N3c4c(cccc42)C(C)=CC3(C)C)cc(OC)c1	-	-	-	-	-	-	.	.
COc1cc(C2C(C(=O)c3ccc(C)o3)=C(O)C(=O)N2c2cc(C)on2)cc(OC)c1OC (centres undefined)	.	-	-	-	-	.	.	.
CCOc1ccccc1/C=N/Nc1ccc(Cl)nn1	-	-	-	-	.	-	.	.
Cc1ccc(S(=O)(=O)N(C)c2ccccc2C(=O)N2CCCC2)cc1	-	155	-	-	-	-	-	-
CCN(CC(=O)Nc1ccc2c(c1)OCCO2)C(=O)CC(NC(C)=O)c1ccccc1 (centres undefined)	.	-	-	-	-	.	.	.
CN(C)C(CNC(=O)CNC(=O)c1ccc2ccccc2c1)c1ccccc1 (centres undefined)	-	-	-	-	-	-	.	.
C#CCOCCOCCOCCNc1nc(N2CCN(C(=O)CCCCCCCCCCNC(=O)[C@@H](CCSC)n3cc(CCO)nn3)CC2)nc(N2CCN(C(=O)CCCCCCCCCCNC(=O)[C@H]([C@@H](C)CC)n3cc(CCCCCN)nn3)CC2)n1	.	70	-	-	-	.	43	-
Cc1onc(-c2ccccc2)c1C(=O)N1CCN(Cc2ccccc2)CC1	-	-	-	-	-	-	.	.
C#CCOCCOCCOCCNc1nc(N2CCN(C(=O)CCCCCCCCCCNC(=O)Cn3cc(CCCCCN)nn3)CC2)nc(N2CCN(C(=O)CCCCCCCCCCNC(=O)[C@H]([C@@H](C)CC)n3cc(CCCCCN)nn3)CC2)n1	.	83	-	-	-	.	35	-
O=C(Nc1ccccc1Sc1ccccc1)c1ccccc1F	-	37	-	-	-	-	-	-
COc1ccc(N2CCN(S(=O)(=O)c3ccc(OC)cc3)CC2)cc1	-	99	-	-	-	-	-	-
CCOC(=O)Cc1csc(NC(=O)COc2ccccc2OCC)n1	-	48	-	-	-	-	-	-
CCOC(=O)C1(C)NC(c2cccc(C)c2)C2C(=O)N(c3ccccc3)C(=O)C21 (centres undefined)	-	+	-	-	-	-	-	-
COc1cccc(-c2cc3c(=O)n(-c4ccccc4)c(=S)[nH]c3s2)c1	-	-	-	-	-	-	.	.
COc1ccccc1C(=O)NC(=O)COC(=O)c1cnc(C)cn1	.	-	-	-	-	.	.	.
COc1ccccc1CNC(=O)c1ccccc1C(=O)NC(CC(C)C)C(=O)NCc1ccccc1OC (centres undefined)	-	-	-	-	.	-	.	.
c1ccc(CNCc2ccco2)cc1	-	-	-	-	-	-	.	.
CCCCC1(C)NC(=O)N(CC(=O)Nc2ccc(S(=O)(=O)N3CCOCC3)cc2)C1=O (centres undefined)	-	47	-	-	-	-	-	-
CCOC(=O)C(C)Sc1ncc(-c2ccccc2)cn1 (centres undefined)	-	79	-	-	-	-	-	-
CCOC(=O)c1ccc(NC(=O)CCc2nc(-c3ccc(C)cc3)no2)cc1	-	35	-	-	.	-	-	-
COC/C=C/C1=CC2=CC(=O)C(C)(OC(=O)c3cnc4ccccc4n3)C(=O)C2=CO1 (centres undefined)	.	40	-	-	-	.	-	-
Cc1ccc(NC(=O)CSCC#N)cc1	-	34	-	-	99	-	-	-
CC[C@H](C)C(N)c1cn([C@@H](CC(N)=O)C(=O)N2CCNCC2)nn1 (some centres undefined)	.	-	-	-	-	.	.	.
SMILES	PfM18AAP inh	ZTA DNA inh	HCV core dimer	EBNA-1 inh	ALR inh	NS3 helicase inh	Zta DNA confirm	EBNA-1 counter
C/C(=N\NC(=S)NCCc1ccccc1)c1ccc(C#N)cc1	-	38	-	-	-	-	-	-
O=C(Nc1cccc([N+](=O)[O-])c1)c1ccc2snnc2c1	-	-	-	-	-	-	.	.
O=C(Nc1ccc(C(F)(F)F)cc1)C1CC(=O)N(c2ccc3c(c2)OCCO3)C1 (centres undefined)	-	65	-	-	-	-	-	-
O=C(Cc1ccc(Cl)cc1)NNc1c(F)c(F)cc(F)c1F	-	-	-	-	-	-	.	.
Cc1ccc(C(=O)O)cc1N1C(=O)c2cccc3c([N+](=O)[O-])ccc(c23)C1=O	-	39	-	-	-	-	35	-
Cc1nc2sccn2c(=O)c1S(=O)(=O)N1CCN(c2ccccc2)CC1	-	-	-	-	-	-	.	.
CN(C)c1ccc(N=C/C=C2\N(C)c3ccccc3C2(C)C)cc1	-	163	-	-	99	-	-	-
O=c1[nH]c2ccccc2n2cnnc12	-	-	-	-	-	-	.	.
C/C(=N\Nc1nc2ccccc2[nH]1)c1cc2ccccc2o1	-	-	-	-	?	-	.	.
O=C(CSc1ncnc2ccccc12)Nc1cc(S(=O)(=O)N2CCCCC2)ccc1Cl	-	-	-	-	-	-	.	.
O=C1C2C3CCC(C3)C2C(=O)N1CNc1ccccc1 (centres undefined)	-	-	-	-	-	-	.	.
COc1ccc(/C=N/N=C(\N)c2nonc2N)cc1OC	-	-	-	-	-	-	.	.
Cc1ccc(O)c(CNCCNCc2cc(C)ccc2O)c1	.	46	-	-	-	.	-	-
COc1cccc(C(=O)Nc2cccc(-c3ccc4nncn4n3)c2)c1OC	-	-	-	-	-	-	.	.
Cc1cccc(C)c1NC(=S)NCCc1ccccn1	-	34	-	-	-	-	-	-
CCc1nnc(NS(=O)(=O)c2ccc(NC(=S)NC(=O)/C=C/c3ccccc3)cc2)s1	-	37	-	-	-	-	-	-
CN(C)c1ccc(N/C=C/C(=O)c2ccccc2)cc1	-	64	-	-	-	-	-	-
CCCCCCCCCC[N+](C)(C)CC/C=C1/c2ccccc2Sc2ccc(Cl)cc21	-	34	-	-	-	-	-	-
C#CCOCCOCCOCCNc1nc(N2CCN(C(=O)CCCCCCCCCCNC(=O)[C@H](CCCCN)n3cc(C)nn3)CC2)nc(N2CCN(C(=O)CCCCCCCCCCNC(=O)[C@@H]([C@H](C)CC)n3cc(CCCCCN)nn3)CC2)n1	.	70	-	-	-	.	44	-
CC(C)C(=O)NNc1nc2ccccc2s1	-	-	-	-	-	-	.	.
O=C(Nc1cccc(C(=O)N2CCCCCC2)c1)c1ccco1	-	40	-	-	-	-	-	-

Screening data deposited in PubChem by several laboratories.
